According to ChEMBL document CHEMBL4334464, “From Phenylthiazoles to Phenylpyrazoles: Broadening the Antibacterial Spectrum toward Carbapenem-Resistant Bacteria” (J Med Chem, 2019):
Values after ≈ are worked out from the molar mass of the structure shown. Active and inactive are the calls of the source. The calls are words filed in the database; no cut-off is given here.

tested on: Escherichia coli; experiment: Ratio of MBC to MIC for Escherichia coli ATCC 1411 clinical isolates; type: functional; settings: not given

Which Ratio does the source give for C/C(=N\NC1=NCCN1)c1cnn(-c2ccc(C#CC3CCCC3)cc2)c1C here?
The Ratio was “>=1”.

tested on: not listed separately; experiment: Stability in human liver microsomes assessed as compound remaining incubated for 15 mins in presence of NADPH by LC/MS/MS analysis; type: ADME, Microsome; settings: read-out: Stability
In short: (§1)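 Two independent runs (1st and 2nd) were done at each time point, and the mean percent remaining is reported. Incubations were run both with and without NADPH. Half-life and intrinsic clearance (Clint) were derived from the time-course data.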

With C/C(=N\NC1=NCCN1)c1cnn(-c2ccc(C#CC3CCCC3)cc2)c1C as the compound, how does the remaining at 0.25 h read?
Its remaining at 0.25 h is 99%.

tested on: Pseudomonas aeruginosa; experiment: Antibacterial activity against Pseudomonas aeruginosa ATCC 15442 clinical isolates after 18 to 20 hrs in aerobic condition by CLSI-based broth microdilution assay; type: functional; settings: not given

With C/C(=N\NC1=NCCN1)c1cnn(-c2ccc(C#CC3CCCC3)cc2)c1C as the compound, how does the MIC read?
Its MIC is 64 mg/L (≈ 171 µM).

tested on: Escherichia coli; experiment: Ratio of MBC to MIC for Escherichia coli BW25113 clinical isolates; type: functional; settings: not given

With C/C(=N\NC1=NCCN1)c1cnn(-c2ccc(C#CC3CCCC3)cc2)c1C as the compound, how does the Ratio read?
Its Ratio is “>=1”.

tested on: not listed separately; experiment: Half life in human liver microsomes in presence of NADPH by LC/MS/MS analysis; type: ADME, Microsome; settings: not given

For C/C(=N\NC1=NCCN1)c1cnn(-c2ccc(C#CC3CCCC3)cc2)c1C, which half-life is on record?
Its half-life is 2.55 h.

tested on: Pseudomonas aeruginosa; experiment: Antibacterial activity against carbapenem-resistant Pseudomonas aeruginosa ATCC 1744 clinical isolates after 18 to 20 hrs in aerobic condition by CLSI-based broth microdilution assay; type: functional; settings: not given

For C/C(=N\NC1=NCCN1)c1cnn(-c2ccc(C#CC3CCCC3)cc2)c1C, which MIC is on record?
The MIC was 32 mg/L (≈ 85.4 µM).

tested on: Streptococcus pneumoniae; experiment: Ratio of MBC to MIC for […] Streptococcus pneumoniae ATCC 700677 clinical isolates; type: functional; settings: not given

Which Ratio does the source give for C/C(=N\NC1=NCCN1)c1cnn(-c2ccc(C#CC3CCCC3)cc2)c1C here?
The Ratio was under 3.

tested on: Escherichia coli; experiment: Antimicrobial activity against Escherichia coli JW55031 harboring deltatolC mutant after 18 to 20 hrs in aerobic condition by CLSI protocol based broth microdilution assay; type: functional; settings: not given

Which MIC does the source give for C/C(=N\NC1=NCCN1)c1cnn(-c2ccc(C#CC3CCCC3)cc2)c1C here?
The MIC was 4 mg/L (≈ 10.7 µM).

tested on: Listeria monocytogenes; experiment: Ratio of MBC to MIC for Listeria monocytogenes ATCC 19111 clinical isolates; type: functional; settings: not given

Which Ratio does the source give for C/C(=N\NC1=NCCN1)c1cnn(-c2ccc(C#CC3CCCC3)cc2)c1C here?
Its Ratio is under 3.

tested on: Enterococcus faecalis; experiment: Ratio of MBC to MIC for vancomycin-resistant Enterococcus faecalis ATCC 51299 clinical isolates; type: functional; settings: not given

Which Ratio does the source give for C/C(=N\NC1=NCCN1)c1cnn(-c2ccc(C#CC3CCCC3)cc2)c1C here?
The Ratio was under 3.

tested on: Streptococcus pneumoniae; experiment: Antibacterial activity against cephalosporin-resistant Streptococcus pneumoniae ATCC 51916 clinical isolates after 18 to 20 hrs by CLSI-based broth microdilution assay; type: functional; settings: not given

With C/C(=N\NC1=NCCN1)c1cnn(-c2ccc(C#CC3CCCC3)cc2)c1C as the compound, how does the MIC read?
Its MIC is 8 mg/L (≈ 21.4 µM).

tested on: Clostridioides difficile; experiment: Ratio of MBC to MIC for Clostridium difficile ATCC BAA 1870; type: functional; settings: not given

Which Ratio does the source give for C/C(=N\NC1=NCCN1)c1cnn(-c2ccc(C#CC3CCCC3)cc2)c1C here?
The Ratio was under 3.

tested on: Staphylococcus aureus; experiment: Antibacterial activity against methicillin-resistant Staphylococcus aureus NRS384-USA300 clinical isolates after 18 to 20 hrs in aerobic condition by CLSI protocol based broth microdilution assay; type: functional; settings: not given

With C/C(=N\NC1=NCCN1)c1cnn(-c2ccc(C#CC3CCCC3)cc2)c1C as the compound, how does the MIC read?
The MIC was 4 mg/L (≈ 10.7 µM).

tested on: Acinetobacter baumannii; experiment: Antibacterial activity against Acinetobacter baumannii NR 17786 clinical isolates after 18 to 20 hrs in aerobic condition by CLSI-based broth microdilution assay; type: functional; settings: not given

For C/C(=N\NC1=NCCN1)c1cnn(-c2ccc(C#CC3CCCC3)cc2)c1C, which MIC is on record?
Its MIC is 16 mg/L (≈ 42.7 µM).

tested on: not listed separately; experiment: Stability in human liver microsomes assessed as compound remaining measured immediately in absence of NADPH by LC/MS/MS analysis; type: ADME, Microsome; settings: read-out: Stability; in short: as §1

With C/C(=N\NC1=NCCN1)c1cnn(-c2ccc(C#CC3CCCC3)cc2)c1C as the compound, how does the remaining at 0 min read?
The remaining at 0 min was 100%.

tested on: not listed separately; experiment: Half life in human liver microsomes in absence of NADPH by LC/MS/MS analysis; type: ADME, Microsome; settings: not given

With C/C(=N\NC1=NCCN1)c1cnn(-c2ccc(C#CC3CCCC3)cc2)c1C as the compound, how does the half-life read?
Its half-life is 20.3 h.

tested on: not listed separately; experiment: Intrinsic clearance in human liver microsomes in presence of NADPH by LC/MS/MS analysis; type: ADME, Microsome; settings: read-out: CLH

Which microsomal CLint does the source give for C/C(=N\NC1=NCCN1)c1cnn(-c2ccc(C#CC3CCCC3)cc2)c1C here?
Its microsomal CLint is 42.3 µL/min/mg.

target: T1, Ditrans,polycis-undecaprenyl-diphosphate synthase ((2E,6E)-farnesyl-diphosphate specific) (Escherichia coli (strain K12)) (UniProt P60472); experiment: Inhibition of Escherichia coli UPPS using FPP/IPP as substrate preincubated for 30 mins followed by substrates addition and measured after 30 mins by malachite green reagent based assay; settings: not given
T1 sequence (whole entry): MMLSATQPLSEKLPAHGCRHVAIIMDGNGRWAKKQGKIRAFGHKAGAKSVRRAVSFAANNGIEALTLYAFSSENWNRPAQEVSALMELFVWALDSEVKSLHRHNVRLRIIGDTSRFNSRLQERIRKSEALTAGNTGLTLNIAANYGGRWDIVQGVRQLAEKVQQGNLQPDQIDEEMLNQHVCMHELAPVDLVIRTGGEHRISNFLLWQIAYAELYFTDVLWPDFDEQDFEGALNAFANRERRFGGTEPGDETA

Which inhibition does the source give for C/C(=N\NC1=NCCN1)c1cnn(-c2ccc(C#CC3CCCC3)cc2)c1C here?
The inhibition was “inactive”.

tested on: Escherichia coli; experiment: microbe, parasite or virus in culture; settings: ATCC 1411

Which MIC does the source give for C/C(=N\NC1=NCCN1)c1cnn(-c2ccc(C#CC3CCCC3)cc2)c1C here?
Its MIC is 64 mg/L (≈ 171 µM).

tested on: Pseudomonas aeruginosa; experiment: Ratio of MBC to MIC for Pseudomonas aeruginosa ATCC 9027 clinical isolates; type: functional; settings: not given

For C/C(=N\NC1=NCCN1)c1cnn(-c2ccc(C#CC3CCCC3)cc2)c1C, which Ratio is on record?
Its Ratio is “>=1”.

tested on: Pseudomonas aeruginosa; experiment: microbe, parasite or virus in culture; settings: ATCC 25619

Which MIC does the source give for C/C(=N\NC1=NCCN1)c1cnn(-c2ccc(C#CC3CCCC3)cc2)c1C here?
The MIC was 64 mg/L (≈ 171 µM).

tested on: Clostridioides difficile; experiment: Antibacterial activity against Clostridium difficile ATCC BAA 1870 incubated for 48 hrs in anaerobic condition by CLSI-based broth microdilution assay; type: functional; settings: ATCC BAA 1870, 48 h

For C/C(=N\NC1=NCCN1)c1cnn(-c2ccc(C#CC3CCCC3)cc2)c1C, which MIC is on record?
The MIC was 4 mg/L (≈ 10.7 µM).

tested on: Klebsiella pneumoniae; experiment: Antibacterial activity against carbapenem-resistant Klebsiella pneumoniae ATCC BAA-1705 clinical isolates after 18 to 20 hrs in aerobic condition by CLSI-based broth microdilution assay; type: functional; settings: not given

Which MIC does the source give for C/C(=N\NC1=NCCN1)c1cnn(-c2ccc(C#CC3CCCC3)cc2)c1C here?
Its MIC is 64 mg/L (≈ 171 µM).

tested on: Klebsiella pneumoniae; experiment: Antibacterial activity against Klebsiella pneumoniae BAA-1706 clinical isolates after 18 to 20 hrs in aerobic condition by CLSI-based broth microdilution assay; type: functional; settings: not given

Which MIC does the source give for C/C(=N\NC1=NCCN1)c1cnn(-c2ccc(C#CC3CCCC3)cc2)c1C here?
Its MIC is 32 mg/L (≈ 85.4 µM).

tested on: not listed separately; experiment: Stability in human liver microsomes assessed as compound remaining measured immediately in presence of NADPH by LC/MS/MS analysis; type: ADME, Microsome; settings: read-out: Stability; in short: as §1

With C/C(=N\NC1=NCCN1)c1cnn(-c2ccc(C#CC3CCCC3)cc2)c1C as the compound, how does the remaining at 0 min read?
Its remaining at 0 min is 100%.

tested on: Klebsiella pneumoniae; experiment: Antibacterial activity against carbapenem-resistant Klebsiella pneumoniae ATCC BAA-2146 clinical isolates after 18 to 20 hrs in aerobic condition by CLSI-based broth microdilution assay; type: functional; settings: not given

With C/C(=N\NC1=NCCN1)c1cnn(-c2ccc(C#CC3CCCC3)cc2)c1C as the compound, how does the MIC read?
The MIC was 64 mg/L (≈ 171 µM).

tested on: Salmonella enterica; experiment: Antibacterial activity against Salmonella enterica NR-170 clinical isolates after 18 to 20 hrs in aerobic condition by CLSI-based broth microdilution assay; type: functional; settings: not given

Which MIC does the source give for C/C(=N\NC1=NCCN1)c1cnn(-c2ccc(C#CC3CCCC3)cc2)c1C here?
The MIC was 32 mg/L (≈ 85.4 µM).

tested on: Enterococcus faecium; experiment: Ratio of MBC to MIC for vancomycin-resistant Enterococcus faecium ATCC 700221 clinical isolates; type: functional; settings: not given

With C/C(=N\NC1=NCCN1)c1cnn(-c2ccc(C#CC3CCCC3)cc2)c1C as the compound, how does the Ratio read?
Its Ratio is under 3.

tested on: Salmonella enteritidis; experiment: Ratio of MBC to MIC for Salmonella enteritidis ATCC 14028 clinical isolates; type: functional, Salmonella enterica subsp. enterica serovar Enteritidis; settings: not given

For C/C(=N\NC1=NCCN1)c1cnn(-c2ccc(C#CC3CCCC3)cc2)c1C, which Ratio is on record?
Its Ratio is “>=1”.

tested on: Staphylococcus aureus; experiment: Bactericidal activity against methicillin-resistant Staphylococcus aureus NRS123-USA400 clinical isolates at 5 times MIC incubated over 24 hrs followed by replating on tryptic soy agar plate and further incubated for 18 to 20 hrs by time kill assay; type: functional, organism-based; settings: not given

With C/C(=N\NC1=NCCN1)c1cnn(-c2ccc(C#CC3CCCC3)cc2)c1C as the compound, how does the Activity read?
Its Activity is “Active”.

tested on: Streptococcus pneumoniae; experiment: Antibacterial activity against methicillin-resistant Streptococcus pneumoniae ATCC 700677 clinical isolates after 18 to 20 hrs by CLSI-based broth microdilution assay; type: functional; settings: not given

Which MIC does the source give for C/C(=N\NC1=NCCN1)c1cnn(-c2ccc(C#CC3CCCC3)cc2)c1C here?
Its MIC is 4 mg/L (≈ 10.7 µM).

tested on: Staphylococcus aureus; experiment: Antibacterial activity against Methicillin-resistant Staphylococcus aureus NRS123-USA400 clinical isolates after 18 to 20 hrs in aerobic condition by CLSI protocol based broth microdilution assay; type: functional; settings: not given

Which MIC does the source give for C/C(=N\NC1=NCCN1)c1cnn(-c2ccc(C#CC3CCCC3)cc2)c1C here?
Its MIC is 4 mg/L (≈ 10.7 µM).

tested on: Acinetobacter baumannii; experiment: microbe, parasite or virus in culture; settings: ATCC BAA 1747

Which MIC does the source give for C/C(=N\NC1=NCCN1)c1cnn(-c2ccc(C#CC3CCCC3)cc2)c1C here?
The MIC was 16 mg/L (≈ 42.7 µM).

tested on: Escherichia coli; experiment: Antibacterial activity against Escherichia coli ATCC 25922 clinical isolates after 18 to 20 hrs in aerobic condition by CLSI-based broth microdilution assay; type: functional; settings: not given

Which MIC does the source give for C/C(=N\NC1=NCCN1)c1cnn(-c2ccc(C#CC3CCCC3)cc2)c1C here?
The MIC was 32 mg/L (≈ 85.4 µM).

tested on: Acinetobacter baumannii; experiment: Ratio of MBC to MIC for Acinetobacter baumannii ATCC BAA 1141 clinical isolates; type: functional; settings: not given

Which Ratio does the source give for C/C(=N\NC1=NCCN1)c1cnn(-c2ccc(C#CC3CCCC3)cc2)c1C here?
The Ratio was “>=1”.

tested on: Staphylococcus epidermidis; experiment: Ratio of MBC to MIC for Staphylococcus epidermidis NRS101 clinical isolates; type: functional; settings: not given

Which Ratio does the source give for C/C(=N\NC1=NCCN1)c1cnn(-c2ccc(C#CC3CCCC3)cc2)c1C here?
The Ratio was under 3.

tested on: Staphylococcus aureus; experiment: Antibacterial activity against Methicillin-sensitive Staphylococcus aureus NRS107 clinical isolates after 18 to 20 hrs in aerobic condition by CLSI protocol based broth microdilution assay; type: functional; settings: not given

With C/C(=N\NC1=NCCN1)c1cnn(-c2ccc(C#CC3CCCC3)cc2)c1C as the compound, how does the MIC read?
The MIC was 2 mg/L (≈ 5.34 µM).
